SMILES strings stand for the structures.

This passage reports Activity results from ChEMBL document CHEMBL1142621, “Galloylglucosides from berries of Pimenta dioica” (J Nat Prod, 2000).

Common to all, as to assay type: functional
Assay [1] in a line: DPPH radical scavenging activity at 80 uM after 30 mins by spectrophotometric assay. In short, it runs like this: (§1)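 Compounds added to ethanolic DPPH radical solution (100 µM final). Mixtures were vortexed, then kept 30 min at 25 °C in a water bath in the dark. Remaining DPPH was read by absorbance at 517 nm. Scavenging = (A without compound − A with compound)/A without compound × 100. Means with SD from three independent experiments; column differences tested at p < 0.05.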
(In general: Loss of DPPH colour is used to gauge radical scavenging.)

Assay [2] in a line: DPPH radical scavenging activity at 40 uM after 30 mins by spectrophotometric assay. In short, it runs like this: as §1
Assay [3] is described as follows: DPPH radical scavenging activity at 20 uM after 30 mins by spectrophotometric assay. In short, it runs like this: as §1
The nature of assay [4]: DPPH radical scavenging activity at 10 uM after 30 mins by spectrophotometric assay. A digest of the protocol: as §1
A short description of assay [5]: DPPH radical scavenging activity at 5 uM after 30 mins by spectrophotometric assay. A digest of the protocol:
as §1

A short description of assay [6]: DPPH radical scavenging activity at 2.5 uM after 30 mins by spectrophotometric assay. In short, it runs like this: as §1

Take `COc1cc(CC(CO)O[C@@H]2O[C@H](COC(=O)c3cc(O)c(O)c(O)c3)[C@@H](O)[C@H](O)[C@H]2O)ccc1O` (mixture of isomers): the Activity in assay [1] is 95.6%; in assay [2] it was 95.3%; in assay [3], 92.4%; in assay [4] it was 56.9%; in assay [5], 33.1%; in assay [6] it was 17.7%.
As to `CC1=CC[C@@H](C(C)(C)O[C@@H]2O[C@H](COC(=O)c3cc(O)c(O)c(O)c3)[C@@H](O)[C@H](O)[C@H]2O)CC1`, the Activity in assay [1] was determined as 95.4%; in assay [2], 95.4%; in assay [3] it was 88.9%; in assay [4], 48.4%; in assay [5], 26.2%; in assay [6] it was 14.8%.
`Cc1cc(C(C)(C)C)c(O)c(C(C)(C)C)c1`: the Activity was 68% in assay [1]; 47.5% in assay [2]; 28.6% in assay [3]; 16.7% in assay [4]; 11.8% in assay [5]; 6.3% in assay [6].
As to `C=CCc1ccc(O[C@@H]2O[C@H](COC(=O)c3cc(O)c(O)c(O)c3)[C@@H](O)[C@H](O)[C@H]2O)c(OC)c1`, the Activity in assay [1] is 95.7%; in assay [2], 95.2%; in assay [3], 95.2%; in assay [4] it was 60.9%; in assay [5] it was 31.7%; in assay [6], 15%.
Take `O=C(O)c1cc(O)c(O)c(O)c1`: the Activity in assay [1] worked out at 95.7%; in assay [2], 94.8%; in assay [3] it was 86.8%; in assay [4] it was 61.6%; in assay [5] it was 34.9%; in assay [6] it was 19%.
Consider `Cc1c(C)c2c(c(C)c1O)CC[C@@](C)(CCC[C@H](C)CCC[C@H](C)CCCC(C)C)O2`, for which the Activity in assay [1] is 95.8%; in assay [2], 95.7%; in assay [3] it was 48.8%; in assay [4], 23.4%; in assay [5] it was 14%; in assay [6], 8.3%.
Turning to `CC1=CC[C@H](C(C)(C)O[C@@H]2O[C@H](COC(=O)c3cc(O)c(O)c(O)c3)[C@@H](O)[C@H](O)[C@H]2O)CC1`, the Activity was determined as 95.3% in assay [1]; 95.3% in assay [2]; 90.1% in assay [3]; 46.2% in assay [4]; 24.5% in assay [5]; 12.9% in assay [6].
As to `C=CCc1cc(OC)c(O)c(O[C@@H]2O[C@H](COC(=O)c3cc(O)c(O)c(O)c3)[C@@H](O)[C@H](O)[C@H]2O)c1`, the Activity in assay [1] stood at 95.8%; in assay [2], 95.7%; in assay [3], 91.2%; in assay [4] it was 53.6%; in assay [5], 26.8%; in assay [6] it was 12.2%.
